# Assay results collected from several papers.
# Protocols differ between the studies behind these lines.
# Mc1r: Melanocyte-stimulating hormone receptor (Mc1r, Mus musculus, UniProt Q01727)
# PSMB8: Proteasome subunit beta type-8 (PSMB8, Homo sapiens, UniProt P28062)
Structure (SMILES),target,observed,action,method,setting,quantity,result
CSCC[C@H](NC(=O)[C@@H](NC(=O)[C@@H](N)Cc1ccc(O)cc1)C(C)C)C(=O)NCC(=O)O,Mc1r,reporter gene,agonist,,,EC50,> 100000 nM
Cc1ncc(C(=O)N[C@@H](CC(C)C)C(=O)N[C@@H](CC(C)C)C(=O)N[C@H](/C=C/S(C)(=O)=O)Cc2ccc(CN)cc2)s1,PSMB8,enzyme activity,inhibitor,,lysate,IC50,> 10000 nM
CC1=C(/C=C/C(C)=C/C=C/C(C)=C/C=O)C(C)(C)CCC1,"Cellular retinoic acid-binding protein 2 (CRABP2, Homo sapiens, UniProt P29373, R133K/Y135F)",binding,,fluorescence,,Kd,120 nM
CN1CCN(c2ccc(Nc3ncc4cc(C#N)c(=O)n(C5CCCC5)c4n3)cc2)CC1,"Ephrin type-A receptor 1 (EPHA1, Homo sapiens, UniProt P21709)",enzyme activity,inhibitor,,,IC50,57.6 nM
N=C(N)NCCC[C@H](NC(=O)[C@H](CC(=O)O)NC(=O)[C@H](Cc1c[nH]c2ccccc12)NC(=O)[C@H](CCCNC(=N)N)NC(=O)[C@H](Cc1ccccc1)NC(=O)[C@H](Cc1c[nH]cn1)NC(=O)CN)C(=O)N[C@@H](Cc1ccccc1)C(=O)NCC(=O)O,Mc1r,reporter gene,agonist,,,EC50,7860 nM
CC(C)C[C@H](NC(=O)CN1CCOCC1)C(=O)N[C@@H](CC(C)C)C(=O)N[C@H](/C=C/S(C)(=O)=O)Cc1ccc(CN)cc1,PSMB8,enzyme activity,inhibitor,,lysate,IC50,> 10000 nM
CSCC[C@H](NC(=O)[C@@H](NC(=O)[C@@H](N)Cc1ccc(O)cc1)C(C)C)C(=O)NCC(=O)N[C@@H](Cc1c[nH]cn1)C(=O)N[C@@H](Cc1ccccc1)C(=O)N[C@@H](CCCNC(=N)N)C(=O)N[C@@H](Cc1c[nH]c2ccccc12)C(=O)O,Mc1r,reporter gene,agonist,,,EC50,2900 nM
CCCCN1CCC(COC(=O)c2ccc(N)c(OCF)c2)CC1,"Muscarinic acetylcholine receptor M3 (CHRM3, Homo sapiens, UniProt P20309)",cell-free assay,,radioligand,,Ki,1380 nM
Cc1ncc(C(=O)N[C@@H](CC2CCCCC2)C(=O)N[C@@H](CC2CCCCC2)C(=O)N[C@H](/C=C/S(C)(=O)=O)Cc2ccc(CN)cc2)s1,PSMB8,enzyme activity,inhibitor,,lysate,IC50,> 10000 nM
C[C@@H]1NC(=O)[C@H](CCCNC(=N)N)NC(=O)[C@H](Cc2ccccc2)NC(=O)[C@H](Cc2ccccc2)NC(=O)[C@H](CCCNC(=N)N)NC(=O)[C@@H]2CCCN2C(=O)[C@H]2CCCN2C(=O)[C@H](Cc2ccccc2)NC1=O,Mc1r,reporter gene,agonist,,,EC50,> 100000 nM
CC(C)C[C@H](NC(=O)[C@H](Cc1ccccc1)N=[N+]=[N-])C(=O)N[C@@H](CC(F)(F)F)C(=O)N[C@H](/C=C/S(C)(=O)=O)Cc1ccc(CN)cc1,PSMB8,enzyme activity,inhibitor,,lysate,IC50,1830 nM
CSCC[C@H](N)C(=O)NCC(=O)N[C@@H](Cc1c[nH]cn1)C(=O)N[C@@H](Cc1ccccc1)C(=O)N[C@@H](CCCNC(=N)N)C(=O)N[C@@H](Cc1c[nH]c2ccccc12)C(=O)N[C@@H](CC(=O)O)C(=O)N[C@@H](CCCNC(=N)N)C(=O)N[C@@H](Cc1ccccc1)C(=O)NCC(=O)O,Mc1r,reporter gene,agonist,,,EC50,1590 nM
CCOc1ccc2c(-c3cc(C)nc(Nc4cc(OC)cc(C(F)(F)F)c4)n3)cnn2n1,"Dual specificity tyrosine-phosphorylation-regulated kinase 1A (DYRK1A, Homo sapiens, UniProt Q13627)",enzyme activity,inhibitor,,,IC50,> 10000 nM
